# In ChEMBL document CHEMBL1926621, “New potent 5-HT(2A) receptor ligands containing an N'-cyanopicolinamidine nucleus: Synthesis and in vitro pharmacological evaluation” (Eur J Med Chem, 2012):
# Tests used:
# [1] = molecular target: T1, 5-hydroxytryptamine receptor 2C (Rattus norvegicus, UniProt P08909); assay: Displacement of [3H]mesulergine from Sprague-Dawley rat brain cortex serotonin 5-HT2C receptor after 15 mins by liquid scintillation counting in presence of 5-HT2A blocker, spiperone
# T1 sequence (P08909 whole entry): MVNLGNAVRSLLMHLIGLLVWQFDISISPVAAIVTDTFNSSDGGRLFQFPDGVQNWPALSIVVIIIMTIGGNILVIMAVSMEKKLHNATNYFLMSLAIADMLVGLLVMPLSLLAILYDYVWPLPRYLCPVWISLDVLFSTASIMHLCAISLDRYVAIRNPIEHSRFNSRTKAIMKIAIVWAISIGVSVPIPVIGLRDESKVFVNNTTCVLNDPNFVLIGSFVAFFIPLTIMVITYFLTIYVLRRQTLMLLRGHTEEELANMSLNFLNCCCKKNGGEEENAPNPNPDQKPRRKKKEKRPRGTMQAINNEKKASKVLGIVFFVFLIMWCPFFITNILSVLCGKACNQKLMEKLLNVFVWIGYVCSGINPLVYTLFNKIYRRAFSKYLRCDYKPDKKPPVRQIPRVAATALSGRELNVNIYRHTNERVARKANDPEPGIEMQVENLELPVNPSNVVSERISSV
# Summary of the method: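 Male Sprague-Dawley rat frontal cortex membranes (Tris-HCl/EDTA/MgCl2 pH 7.4, ascorbate, pargyline). 100 nM spiperone in all tubes to block 5-HT2A sites. Mianserin defined nonspecific binding. 15 min at 37 °C, PEI-soaked glass fibre filtration. Six compound concentrations in triplicate. Ki by Cheng-Prusoff.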
# [2] = molecular target: 5-hydroxytryptamine receptor 2A (Rattus norvegicus, UniProt P14842); assay: Displacement of [3H]ketanserin from Sprague-Dawley rat brain cortex serotonin 5-HT2A receptor after 15 mins by liquid scintillation counting
# Summary of the method: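 Male Sprague-Dawley rat frontal cortex membranes in 50 mM Tris-HCl, 0.5 mM EDTA, 10 mM MgCl2 pH 7.4, with 0.1% ascorbate and pargyline. 0.4 nM [3H]ketanserin, 5 mg wet tissue, 15 min at 37 °C. Filtered on PEI-soaked glass fibre. Six compound concentrations in triplicate. IC50 converted to Ki by Cheng-Prusoff.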
# [3] = molecular target: T2, 5-hydroxytryptamine receptor 1A (Rattus norvegicus, UniProt P19327); assay: Displacement of [3H]-8-OH-DPAT from Sprague-Dawley rat brain cortex serotonin 5-HT1A receptor after 30 mins by liquid scintillation counting
# T2 sequence (P19327 whole entry): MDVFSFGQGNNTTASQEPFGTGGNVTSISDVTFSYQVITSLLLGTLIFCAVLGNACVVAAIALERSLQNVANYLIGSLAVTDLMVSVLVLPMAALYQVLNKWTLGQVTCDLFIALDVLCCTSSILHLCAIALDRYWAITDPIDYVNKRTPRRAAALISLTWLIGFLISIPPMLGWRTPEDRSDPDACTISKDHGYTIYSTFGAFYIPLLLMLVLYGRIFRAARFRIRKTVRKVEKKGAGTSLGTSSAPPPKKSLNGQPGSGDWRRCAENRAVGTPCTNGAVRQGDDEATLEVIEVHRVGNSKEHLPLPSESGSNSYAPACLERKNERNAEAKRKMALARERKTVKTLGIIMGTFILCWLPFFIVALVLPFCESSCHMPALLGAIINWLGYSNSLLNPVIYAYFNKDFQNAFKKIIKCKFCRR
# Summary of the method: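 Male Sprague-Dawley rat (180-220 g) cerebral cortex homogenized in 50 mM Tris-HCl pH 7.7, spun 50,000 g. [3H]-8-OH-DPAT 0.1 nM final, 30 min at 37 °C, GF/B filtration. Test compounds in ethanol or 5% DMSO, six concentrations in triplicate. IC50 by curve fitting, Ki by Cheng-Prusoff using Scatchard-derived KD.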
# D(1A) dopamine receptor = D(1A) dopamine receptor (Rattus norvegicus, UniProt P18901); assay: Displacement of [3H]SCH-23390 from rat corpora striatum dopamine D1 receptor after 15 mins by liquid scintillation counting
# Summary of the method: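 Rat corpora striata homogenized in 50 mM Tris-HCl pH 7.7, spun twice at 50,000 g. Resuspended in Tris-HCl with NaCl, KCl, CaCl2, MgCl2, ascorbic acid and pargyline. 0.4 nM [3H]SCH-23390 final, 3 mg fresh tissue, 15 min at 37 °C. Nonspecific binding with piflutixol. Ki by Cheng-Prusoff from triplicate six-point curves.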
# D(2) dopamine receptor = D(2) dopamine receptor (Rattus norvegicus, UniProt P61169); assay: Displacement of [3H]spiperone from rat corpora striatum dopamine D2 receptor after 15 mins by liquid scintillation counting
# Summary of the method: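 Corpora striata membranes in Tris-HCl buffer containing NaCl, KCl, CaCl2, MgCl2, ascorbic acid and pargyline. [3H]spiperone 0.4 nM final, 3 mg fresh tissue, incubated 15 min at 37 °C. GF/B filtration, scintillation counting. Six concentrations in triplicate. IC50 converted to Ki via Cheng-Prusoff.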
# [4] = molecular target: T3, Adrenergic receptor alpha-2 (Rattus norvegicus, UniProt P22086+P19328+P22909); assay: Displacement of [3H]yohimbine from rat brain cortex adrenergic alpha2 receptor after 30 mins by liquid scintillation counting
# T3 sequence (P22086 whole entry): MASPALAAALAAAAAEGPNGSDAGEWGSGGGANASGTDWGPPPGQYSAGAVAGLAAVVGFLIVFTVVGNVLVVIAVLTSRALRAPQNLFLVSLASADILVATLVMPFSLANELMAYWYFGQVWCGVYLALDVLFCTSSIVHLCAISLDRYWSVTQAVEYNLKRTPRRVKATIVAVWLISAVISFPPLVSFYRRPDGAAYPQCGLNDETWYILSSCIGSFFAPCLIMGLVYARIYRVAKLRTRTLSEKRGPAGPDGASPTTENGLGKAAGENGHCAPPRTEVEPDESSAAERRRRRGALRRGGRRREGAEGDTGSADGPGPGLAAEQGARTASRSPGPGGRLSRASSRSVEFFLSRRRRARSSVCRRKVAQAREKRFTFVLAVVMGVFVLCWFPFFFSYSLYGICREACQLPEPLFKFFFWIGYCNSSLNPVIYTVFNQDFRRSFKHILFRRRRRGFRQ
# T3 sequence (P19328 whole entry): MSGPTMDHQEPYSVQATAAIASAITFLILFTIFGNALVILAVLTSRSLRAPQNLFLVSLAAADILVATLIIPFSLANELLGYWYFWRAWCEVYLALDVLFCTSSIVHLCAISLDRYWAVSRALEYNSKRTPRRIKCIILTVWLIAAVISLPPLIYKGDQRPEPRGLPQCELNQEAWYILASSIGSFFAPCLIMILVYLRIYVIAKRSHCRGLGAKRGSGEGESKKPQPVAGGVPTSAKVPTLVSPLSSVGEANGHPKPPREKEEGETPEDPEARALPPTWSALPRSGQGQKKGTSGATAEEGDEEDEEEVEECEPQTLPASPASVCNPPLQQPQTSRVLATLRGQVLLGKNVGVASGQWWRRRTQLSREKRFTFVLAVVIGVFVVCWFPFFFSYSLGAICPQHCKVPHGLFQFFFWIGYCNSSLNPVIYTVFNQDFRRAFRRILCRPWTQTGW
# T3 sequence (P22909 whole entry): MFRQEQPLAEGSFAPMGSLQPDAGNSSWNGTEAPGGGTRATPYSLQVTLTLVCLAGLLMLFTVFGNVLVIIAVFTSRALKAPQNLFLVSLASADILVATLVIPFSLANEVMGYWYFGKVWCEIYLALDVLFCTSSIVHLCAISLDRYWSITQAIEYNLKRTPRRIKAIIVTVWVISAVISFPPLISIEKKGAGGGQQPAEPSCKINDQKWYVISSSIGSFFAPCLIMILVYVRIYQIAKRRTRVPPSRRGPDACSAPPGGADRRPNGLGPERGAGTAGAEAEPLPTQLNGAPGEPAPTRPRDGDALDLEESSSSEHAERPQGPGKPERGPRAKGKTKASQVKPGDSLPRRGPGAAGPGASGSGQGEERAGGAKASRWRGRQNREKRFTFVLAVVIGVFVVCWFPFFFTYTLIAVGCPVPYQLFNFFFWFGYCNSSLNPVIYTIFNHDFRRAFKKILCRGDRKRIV
# Summary of the method: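 Cortex homogenized in 5 mM Tris-HCl, 5 mM EDTA pH 7.3, spun three times at 50,000 g, resuspended in 50 mM Tris-HCl, 0.5 mM EDTA pH 7.5. [3H]yohimbine 1 nM final, 10 mg fresh tissue, 30 min at 25 °C. Phentolamine defined nonspecific binding. Ki by Cheng-Prusoff.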
# [5] = molecular target: T4, Adrenergic receptor alpha-1 (Rattus norvegicus, UniProt P15823+P23944+P43140); assay: Displacement of [3H]prazosin from rat brain cortex adrenergic alpha1 receptor after 30 mins by liquid scintillation counting
# T4 sequence (P15823 whole entry): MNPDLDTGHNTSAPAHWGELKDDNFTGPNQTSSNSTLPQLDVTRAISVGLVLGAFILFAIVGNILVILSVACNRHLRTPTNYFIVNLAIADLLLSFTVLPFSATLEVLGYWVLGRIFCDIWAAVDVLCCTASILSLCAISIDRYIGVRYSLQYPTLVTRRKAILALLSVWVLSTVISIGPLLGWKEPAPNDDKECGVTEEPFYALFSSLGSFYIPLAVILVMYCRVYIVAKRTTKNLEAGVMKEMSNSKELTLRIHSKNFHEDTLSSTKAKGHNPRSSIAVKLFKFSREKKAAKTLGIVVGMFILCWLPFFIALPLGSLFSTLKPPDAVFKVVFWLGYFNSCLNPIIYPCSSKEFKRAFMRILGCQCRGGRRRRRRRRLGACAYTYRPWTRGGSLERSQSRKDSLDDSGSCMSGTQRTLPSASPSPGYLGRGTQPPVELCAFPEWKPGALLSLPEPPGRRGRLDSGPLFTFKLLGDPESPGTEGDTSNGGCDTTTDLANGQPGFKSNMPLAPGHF
# T4 sequence (P23944 whole entry): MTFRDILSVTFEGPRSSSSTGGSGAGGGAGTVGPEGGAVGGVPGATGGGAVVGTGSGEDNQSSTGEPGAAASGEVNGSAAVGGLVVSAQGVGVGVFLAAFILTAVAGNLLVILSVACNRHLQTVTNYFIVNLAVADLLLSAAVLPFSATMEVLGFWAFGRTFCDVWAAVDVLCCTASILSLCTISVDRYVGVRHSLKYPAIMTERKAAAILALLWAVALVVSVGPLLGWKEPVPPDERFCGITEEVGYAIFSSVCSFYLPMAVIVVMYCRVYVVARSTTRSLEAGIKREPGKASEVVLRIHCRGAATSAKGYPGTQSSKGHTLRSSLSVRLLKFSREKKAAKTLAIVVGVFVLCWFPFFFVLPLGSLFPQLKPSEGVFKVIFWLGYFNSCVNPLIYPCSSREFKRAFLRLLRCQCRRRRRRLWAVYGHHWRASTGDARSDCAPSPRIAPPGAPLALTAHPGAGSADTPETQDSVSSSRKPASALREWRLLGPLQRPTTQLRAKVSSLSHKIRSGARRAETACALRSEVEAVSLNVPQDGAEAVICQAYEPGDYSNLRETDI
# T4 sequence (P43140 whole entry): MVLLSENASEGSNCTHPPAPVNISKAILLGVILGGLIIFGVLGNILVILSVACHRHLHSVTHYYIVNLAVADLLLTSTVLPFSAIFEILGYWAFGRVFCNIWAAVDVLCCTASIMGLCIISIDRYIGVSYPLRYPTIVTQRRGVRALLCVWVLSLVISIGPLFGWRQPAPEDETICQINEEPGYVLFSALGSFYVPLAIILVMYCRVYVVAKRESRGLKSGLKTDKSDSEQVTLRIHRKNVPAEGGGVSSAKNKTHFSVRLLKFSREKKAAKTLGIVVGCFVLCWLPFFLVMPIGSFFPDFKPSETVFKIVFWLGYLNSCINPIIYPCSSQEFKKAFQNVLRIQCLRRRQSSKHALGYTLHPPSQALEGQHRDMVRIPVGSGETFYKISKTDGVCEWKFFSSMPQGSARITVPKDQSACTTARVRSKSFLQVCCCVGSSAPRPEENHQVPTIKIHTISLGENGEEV
# Summary of the method: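 Brain cortex homogenized in 50 mM Tris-HCl pH 7.2, spun twice at 50,000 g, resuspended in Tris-HCl pH 7.4. 0.4 nM [3H]prazosin final, 10 mg fresh tissue, 30 min at 25 °C. Nonspecific binding with phentolamine. GF/B filtration. Ki by Cheng-Prusoff from six-point triplicate curves.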
# Sequence of D(2) dopamine receptor (P61169 whole entry): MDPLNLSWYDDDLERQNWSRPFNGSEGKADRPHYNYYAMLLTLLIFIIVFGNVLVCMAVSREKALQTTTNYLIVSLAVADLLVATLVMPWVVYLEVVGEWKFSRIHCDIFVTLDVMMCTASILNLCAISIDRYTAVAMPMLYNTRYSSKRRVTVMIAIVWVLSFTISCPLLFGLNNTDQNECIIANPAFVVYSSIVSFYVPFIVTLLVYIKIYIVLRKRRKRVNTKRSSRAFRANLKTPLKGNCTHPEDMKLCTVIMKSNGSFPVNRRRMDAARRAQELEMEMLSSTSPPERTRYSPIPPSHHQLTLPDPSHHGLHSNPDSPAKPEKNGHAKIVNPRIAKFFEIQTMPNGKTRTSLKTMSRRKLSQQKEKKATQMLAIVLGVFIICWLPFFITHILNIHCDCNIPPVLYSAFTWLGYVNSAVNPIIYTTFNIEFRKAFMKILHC
# Sequence of D(1A) dopamine receptor (P18901 whole entry): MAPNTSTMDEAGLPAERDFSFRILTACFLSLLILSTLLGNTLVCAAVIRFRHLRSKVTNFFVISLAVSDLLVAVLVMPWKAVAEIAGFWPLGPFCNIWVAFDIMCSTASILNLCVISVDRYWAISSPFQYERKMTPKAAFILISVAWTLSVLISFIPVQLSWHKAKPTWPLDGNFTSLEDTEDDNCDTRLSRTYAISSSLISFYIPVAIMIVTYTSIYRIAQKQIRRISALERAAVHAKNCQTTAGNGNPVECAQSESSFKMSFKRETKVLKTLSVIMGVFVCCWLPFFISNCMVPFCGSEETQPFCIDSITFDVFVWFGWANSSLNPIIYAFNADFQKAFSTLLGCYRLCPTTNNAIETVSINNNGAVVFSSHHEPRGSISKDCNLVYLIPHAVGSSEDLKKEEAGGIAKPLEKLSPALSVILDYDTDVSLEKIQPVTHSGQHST
# Sequence of 5-hydroxytryptamine receptor 2A (P14842 whole entry): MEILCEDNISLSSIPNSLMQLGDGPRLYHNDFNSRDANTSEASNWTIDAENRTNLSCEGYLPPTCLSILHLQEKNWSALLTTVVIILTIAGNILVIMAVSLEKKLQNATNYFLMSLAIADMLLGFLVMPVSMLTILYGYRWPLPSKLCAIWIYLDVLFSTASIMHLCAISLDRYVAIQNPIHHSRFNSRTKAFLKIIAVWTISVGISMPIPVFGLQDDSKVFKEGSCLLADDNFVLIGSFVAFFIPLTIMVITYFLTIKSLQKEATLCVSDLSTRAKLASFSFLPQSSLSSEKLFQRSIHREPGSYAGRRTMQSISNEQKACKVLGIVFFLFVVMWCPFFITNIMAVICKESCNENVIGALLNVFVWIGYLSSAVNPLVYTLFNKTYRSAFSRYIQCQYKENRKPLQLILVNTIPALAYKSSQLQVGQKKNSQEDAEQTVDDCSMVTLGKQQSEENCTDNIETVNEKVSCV
SMILES,Ki ([1]; read-out: Ki),Ki [2],Ki [3],Ki ([2]; read-out: Ki),Ki ([3]; read-out: Ki),Ki [1],also measured
COCCN1CCN(CCCN/C(=N\C#N)c2ccccn2)CC1,389 nM,Not Active,Not Active,,,,
CCOCCN1CCN(CCCN/C(=N\C#N)c2ccccn2)CC1,597 nM,Not Active,Not Active,,,,
N#CNC(=NCCCN1CCN(c2cccc(Cl)c2)CC1)c1ccccn1,3.28 nM,,,0.000185 nM,6.67 nM,,IC50 [2]: 0.00025 nM; Ki (D(1A) dopamine receptor; read-out: Ki): > 10000 nM; Ki (D(2) dopamine receptor; read-out: Ki): > 10000 nM
N#C/N=C(\NCCCN1CCN(c2ccccc2Cl)CC1)c1ccccn1,,,,27 nM,170 nM,Not Active,
N#C/N=C(\NCCCN1CCN(Cc2ccc3c(c2)OCO3)CC1)c1ccccn1,,,,51.8 nM,> 10000 nM,Not Active,Ki (D(1A) dopamine receptor): Not Active; Ki (D(2) dopamine receptor): Not Active; Ki [4]: 964 nM
N#C/N=C(\NCCCN1CCN(c2ccccc2C#N)CC1)c1ccccn1,28.8 nM,,,904 nM,> 10000 nM,,
COc1ccc(N2CCN(CCCN/C(=N\C#N)c3ccccn3)CC2)cc1,,,,> 10000 nM,0.0842 nM,Not Active,Ki (D(1A) dopamine receptor; read-out: Ki): > 10000 nM; Ki (D(2) dopamine receptor; read-out: Ki): > 10000 nM; Ki [5]: > 10000 nM
C=CCN1CCN(CCCN/C(=N\C#N)c2ccccn2)CC1,> 10000 nM,Not Active,Not Active,,,,
N#C/N=C(\NCCCN1CCN(C(=O)c2ccco2)CC1)c1ccccn1,,,,21.5 nM,> 10000 nM,Not Active,Ki (D(1A) dopamine receptor): Not Active; Ki (D(2) dopamine receptor): Not Active; Ki [4]: > 10000 nM
